Series [1] has as its target T1, Corticotropin-releasing factor receptor 1 (Rattus norvegicus, UniProt P35353).
T1 sequence (P35353 whole entry): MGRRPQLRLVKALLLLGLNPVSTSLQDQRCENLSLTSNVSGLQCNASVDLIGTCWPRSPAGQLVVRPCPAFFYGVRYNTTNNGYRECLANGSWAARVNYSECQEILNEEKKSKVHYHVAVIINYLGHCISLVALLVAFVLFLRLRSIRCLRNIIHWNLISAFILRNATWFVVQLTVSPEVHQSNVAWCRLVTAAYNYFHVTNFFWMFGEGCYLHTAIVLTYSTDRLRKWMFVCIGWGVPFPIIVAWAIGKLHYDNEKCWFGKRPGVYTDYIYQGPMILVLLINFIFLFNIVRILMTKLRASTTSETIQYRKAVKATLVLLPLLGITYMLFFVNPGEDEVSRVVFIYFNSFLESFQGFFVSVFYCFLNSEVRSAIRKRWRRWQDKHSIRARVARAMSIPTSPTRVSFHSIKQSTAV
Put plainly: Displacement of [125I]Tyr-o-CRF from CRF1 receptor in rat frontal cortex homogenate by binding titration assay. Format: tissue-based.

Series [2] is described as follows: Clearance in Sprague-Dawley rat at 2 mg/kg, iv after 0.17 to 24 hrs by LC/MS/MS analysis. Details: dose 2 mg/kg, route intravenous. The class given is ADME, organism-based. The conditions noted are these: in vivo.
Series [3] can be described thus: Volume of distribution at steady state in Sprague-Dawley rat at 2 mg/kg, iv after 0.17 to 24 hrs by LC/MS/MS analysis. Format: ADME, organism-based. Details: dose 2 mg/kg, route intravenous. The note with it: in vivo, read-out: Vdss. Put shortly:
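Sprague–Dawley rats (n = 3) dosed 2 mg/kg iv in PEG:ethanol 90:10 (v/v) at 1 mL/kg. Plasma stored at –20 °C and quantified by LC/MS/MS after acetonitrile precipitation with internal standard.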

The nature of series [4]: Half life in Sprague-Dawley rat at 2 mg/kg, iv by LC/MS/MS analysis. Format: ADME, organism-based. Details: dose 2 mg/kg, route intravenous. The conditions noted are these: in vivo.
Series [5] in a line: Oral bioavailability in Sprague-Dawley rat at 10 mg/kg dosed as aqueous suspension of Labrafil M 1944CS/DMAC/polysorbate 80, 85:10:5 (v/v) after 0.25 to 24 hrs by LC/MS/MS analysis. The class given is ADME, organism-based. The conditions noted are these: in vivo.
Series [6] in a line: Octanol-water partition coefficient, log D at pH 7.4. The class given is physicochemical. Put shortly: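 Partitioning between octanol and water at pH 7.4.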
Series [7] in a line: Aqueous solubility at pH 6.5. The class given is physicochemical.
The nature of series [8]: Aqueous solubility at pH 1. The class given is physicochemical.
A short description of series [9]: Solubility in simulated intestinal fluid. The class given is physicochemical. An outline of the steps:
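Solubility measured in simulated gastric fluid and in simulated intestinal fluid (fed state).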

The nature of series [10]: Metabolic stability in NADPH-fortified human liver microsomes assessed as parent compound remaining at 10 uM after 30 mins by HPLC/UV/MS analysis. The conditions noted are these: read-out: Stability. The class given is ADME, Microsome. An outline of the steps:
(§1)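 Pooled rat or human liver microsomes 1 mg/mL, 10 μM substrate, 100 mM potassium phosphate pH 7.4, 37 °C, started with NADPH-regenerating system (1.3 mM NADP+, 3.3 mM glucose-6-phosphate, 3.3 mM MgCl2, 0.5 U/mL G6PDH); GSH 5 mM in trapping runs. Sampled 0 and 30 min, acetonitrile quench; abundance as UV peak area (330–340 nm) fraction of all drug-related components by HPLC/UV/MS.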
Background: Microsomes from liver hold many membrane-bound enzymes, among them those of drug oxidation.

The next series has as its system Liver microsomes. As to the kind of experiment: Metabolic stability in NADPH-fortified human liver microsomes assessed as GSH adduct formation at 10 uM after 30 mins by HPLC/UV/MS analysis. The class given is ADME, Microsome. The conditions noted are these: 0.5 h. Put shortly: as §1
A short description of series [11]: Metabolic stability in NADPH-fortified rat liver microsomes assessed as parent compound remaining at 10 uM after 30 mins by HPLC/UV/MS analysis. The conditions noted are these: read-out: Stability. Format: ADME, Microsome. Put shortly: as §1
The nature of series [12]: Drug metabolism in bile duct cannulated Sprague-Dawley rat assessed as GSH adduct formation in bile at 20 mg/kg, po after 24 hrs by HPLC/UV/MS analysis. The class given is ADME, organism-based. Further details: dose 20 mg/kg, route oral. The conditions noted are these: in vivo. An outline of the steps:
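Male Sprague–Dawley bile duct cannulated rats (n = 3) dosed orally at 20 mg/kg in PEG/ethanol 90:10; vehicle-dosed controls (n = 3). Bile and urine pooled over 0–24 h, acetonitrile-precipitated and profiled by HPLC/UV/MS (Hydro-RP column, PDA 200–550 nm, positive-ion full and data-dependent scans).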

Series [13] relates to Rattus norvegicus. Put plainly: Plasma free concentration in Sprague-Dawley rat at 1 mg/kg, po after 1 to 3 hrs by LC/MS/MS analysis. Details: dose 1 mg/kg, route oral. Format: ADME, organism-based. The conditions noted are these: in vivo.
The subject of series [14] is Rattus norvegicus. Put plainly: Plasma free concentration in Sprague-Dawley rat at 1.8 mg/kg, po after 1 to 3 hrs by LC/MS/MS analysis. Format: ADME, organism-based. Further details: dose 1.8 mg/kg, route oral. The conditions noted are these: in vivo.
In series [15] the test system is Rattus norvegicus. As to the kind of experiment: Ex vivo receptor occupancy of CRF1 receptor in Sprague-Dawley rat brain parietal assessed as inhibition of [125I]sauvagine binding at 0.56 mg/kg, po after 90 mins by autoradiography. The class given is functional. The note with it: 1.5 h.
The subject of series [16] is Rattus norvegicus. As to the kind of experiment: Ex vivo receptor occupancy of CRF1 receptor in Sprague-Dawley rat brain parietal assessed as inhibition of [125I]sauvagine binding at 3 mg/kg, po after 90 mins by autoradiography. The class given is functional. The note with it: 1.5 h.
Series [17] has as its system Rattus norvegicus. As to the kind of experiment: Anxiolytic activity in Sprague-Dawley rat assessed as decrease in exit latency at 0.56 mg/kg, po after 60 mins by defensive withdrawal test relative to control. Further details: scale not given: the % may be the effect or the level left. Format: functional. Put shortly:
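Rats placed in a darkened chamber within an open illuminated field; time to emerge measured 60 min after oral dosing (0.56–3 mg/kg), n = 8; percent decrease in exit latency versus vehicle-treated animals, p < 0.05 significance.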

Series [18] can be described thus: Clearance in Beagle dog at 2 mg/kg, iv after 0.17 to 24 hrs by LC/MS/MS analysis. The conditions noted are these: in vivo. The class given is ADME, organism-based, Canis lupus familiaris. Further details: dose 2 mg/kg, route intravenous. Put shortly:
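Male beagle dogs (n = 4), 2 mg/kg iv in propylene glycol:ethanol 90:10 (v/v), 1 mL/kg infused over 5 min at 0.2 mL/kg/min; femoral vein blood at 0.17–24 h; plasma frozen at –20 °C, analysed by LC/MS/MS.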

Series [19] is described as follows: Volume of distribution at steady state in Beagle dog at 2 mg/kg, iv after 0.17 to 24 hrs by LC/MS/MS analysis. Format: ADME, organism-based, Canis lupus familiaris. Further details: dose 2 mg/kg, route intravenous. The note with it: in vivo, read-out: Vdss. Put shortly: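 Male beagle dogs (n = 4) given 2 mg/kg iv in propylene glycol:ethanol 90:10 (v/v), 1 mL/kg infused over 5 min at 0.2 mL/kg/min. Plasma stored at –20 °C and analysed by LC/MS/MS after acetonitrile precipitation.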

The nature of series [20]: Oral bioavailability in Beagle dog at 2 mg/kg dosed as aqueous suspension of 1% polysorbate 80 in 0.5% methylcellulose after 0.25 to 24 hrs by LC/MS/MS analysis. Format: ADME, organism-based, Canis lupus familiaris. The note with it: in vivo.
Series [21] in a line: Oral bioavailability in Beagle dog at 3 mg/kg, po dosed as aqueous suspension of Labrafil M 1944CS/DMAC/polysorbate 80, 85:10:5 (v/v) after 0.25 to 24 hrs by LC/MS/MS analysis. The class given is ADME, organism-based, Canis lupus familiaris. The conditions noted are these: in vivo. Put shortly:
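Fasted male beagle dogs dosed orally at 1 mL/kg: 2 mg/kg as 0.2% polysorbate 80 in 0.5% methylcellulose suspension (n = 4) or 3 mg/kg in Labrafil M 1944CS/DMAC/polysorbate 80 85:10:5 (n = 2). Femoral vein blood 0.25–24 h; plasma by LC/MS/MS.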

The test system of series [22] is Rattus norvegicus. Put plainly: Ex vivo receptor occupancy of CRF1 receptor in po dosed Sprague-Dawley rat brain parietal assessed as inhibition of [125I]sauvagine binding after 90 mins by autoradiography. Format: functional, organism-based.
The test system of series [23] is Rattus norvegicus. As to the kind of experiment: Toxicity in Sprague-Dawley rat at 60 mg/kg after 2 weeks. Format: organism-based. Details: dose 60 mg/kg. The conditions noted are these: in vivo, 336 h.

Converted amounts (≈) assume the structure as drawn.

Results on one compound are retold here after ChEMBL document CHEMBL1154735, “A strategy to minimize reactive metabolite formation: discovery of (S)-4-(1-cyclopropyl-2-methoxyethyl)-6-[6-(difluoromethoxy)-2,5-dimethylpyridin-3-ylamino]-5-oxo-4,5-dihydropyrazine-2-carbonitrile as a potent, orally bioavailable corticotropin-releasing factor-1 receptor antagonist” (J Med Chem, 2009).

`COC[C@H](C1CC1)n1cc(C#N)nc(Nc2cc(C)c(OC(F)F)nc2C)c1=O`: in series [1], the half-inhibitory concentration (IC50) – broadly, the concentration at which inhibition is half-maximal – is 0.86 nM. Moreover, the clearance (usually the rate of elimination divided by the concentration) in [2] came to 29 mL/min/kg; in series [18], 7.3 mL/min/kg. Also, the Vd is 11 L/kg in series [3] and 13 L/kg in series [19]. The half-life – broadly, how long it takes for the measured level to halve – in series [4] was 558 min. In addition, the bioavailability (commonly dose-corrected exposure relative to a reference, in per cent) in series [5] was 66%; in series [20] it was 53%; in series [21], 70%. Further, the logD (as a rule, lipophilicity at a set pH, counting ionised and neutral species) in series [6] is 3.9. Further, the values for the solubility in series [7], in [8] and in series [9] were 4 µg/mL (≈ 9.87 µM), 3 µg/mL (≈ 7.4 µM) and 7.4 µg/mL (≈ 18.3 µM), respectively. For the same compound, the values for the remaining at 0.5 h, 10 µM in series [10] and in series [11] were 56% and 82%, respectively. For the same compound, the Activity is 1% in the series with Liver microsomes; 0.1% in [12]; 7% with Rattus norvegicus [17]; “Dose-dependent effect” in the series on Rattus norvegicus [22]; “Non-toxic” in the series with Rattus norvegicus [23]. The “Cp(f)” value was 1.6 nM in the series with Rattus norvegicus [13] and 2.9 nM in the series with Rattus norvegicus [14]. Besides, the inhibition in vivo (as a rule, the relative decrease from the control value, in per cent) at 0.56 mg/kg in the series with Rattus norvegicus [15] came out at 39%. Besides, the inhibition in vivo at 3 mg/kg with Rattus norvegicus [16] is 80%.
